A selection: hits, their analogues and other compounds. The true share with any hit is near 2.8%.
ARFGAP1 inhibitor: rat ARFGAP1 inhibition. Q62848. Arfgap1-stimulated ARF1 GTP hydrolysis, GDP FP detection. inhibition, % at 16.5 µM. 360,000 compounds, 0.26% hits;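 active means inhibition above a per-plate limit, mean inhibition of low control wells plus 3 SD, cut at about 25% in these data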;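 further: 0% = DMSO wells with enzyme and 100% = wells lacking Arfgap1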
Target sequence (Q62848 1-136 limits assumed): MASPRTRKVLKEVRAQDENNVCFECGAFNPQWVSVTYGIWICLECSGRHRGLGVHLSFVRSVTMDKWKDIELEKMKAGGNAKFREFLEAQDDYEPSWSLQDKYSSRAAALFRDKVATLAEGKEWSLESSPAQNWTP
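Material: rat Arfgap1 GAP domain (His6, aa 1-136), purified enzyme. Also added: human ARF1(Δ1-17)-GTP substrate. Compound dosing: 16.5 µM single point, 1.26% DMSO. Timing: enzyme reaction 120 min at 25 °C after 20 min preincubation. Signal: GDP detection by fluorescence polarization. Read-out basis: percent inhibition of GAP-stimulated GDP formation, scaled between DMSO and no-Arfgap1 medians.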
pPAFAH FP inh: pPAFAH (human) enzyme inhibition; recombinant pPAFAH, FP-rhodamine probe fluorescence polarization; 330,000 compounds, 1.5% hits; Q13093; inhibition, % at 3.39 µM; AID 463082;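 active means inhibition above the mean inhibition across the screen plus 3 SD, cut at about 25% in these data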;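 further: inhibitors block binding of the rhodamine activity-based probe so polarization drops; 0% = enzyme with DMSO and 100% = wells lacking pPAFAH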
PAFAH2 inh: PAFAH2 (human) inhibition; 340,000 compounds, 0.99% hits; inhibition, % at 3.39 µM; recombinant PAFAH2, FP-rhodamine activity probe, fluorescence polarization;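 active means inhibition above the mean over all tested compounds plus 3 SD, cut at about 30% in these data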;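 further: inhibitors block probe labeling of enzyme so polarization drops; 0% = enzyme with DMSO and 100% = wells lacking PAFAH2 protein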
PAFAH1B2 inh: PAFAH1B2 (human) inhibition | P68402 | recombinant PAFAH1B2, FP-rhodamine activity probe, fluorescence polarization | inhibition, % at 3.39 µM | 340,000 compounds, 1.2% hits | AID 492953;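 active means inhibition above the mean of all tested compounds plus 3 SD, cut at about 24% in these data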;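 further: 0% = enzyme with DMSO and 100% = wells lacking PAFAH1B2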
Target sequence (P68402 whole entry, looked up): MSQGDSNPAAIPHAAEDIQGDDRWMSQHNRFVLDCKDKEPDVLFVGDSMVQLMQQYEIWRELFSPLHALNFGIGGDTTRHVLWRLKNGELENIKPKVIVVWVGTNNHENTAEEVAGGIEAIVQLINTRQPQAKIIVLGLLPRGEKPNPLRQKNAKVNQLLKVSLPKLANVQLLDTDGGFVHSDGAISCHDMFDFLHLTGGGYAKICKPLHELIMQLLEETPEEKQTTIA
ASAP1 inh: inhibitors of human ASAP1 ArfGAP activity. Q9ULH1. ASAP1-stimulated ARF1 GTP hydrolysis, GDP FP detection. inhibition, % at 16.5 µM. 360,000 compounds, 0.19% hits. AID 624377; in the data active means inhibition above about 25%;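 further: 0% = vehicle with enzyme and substrate and 100% = no enzyme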
PAFAH1B3 inh: PAFAH1B3 (human) inhibition; recombinant PAFAH1B3, FP-rhodamine probe, fluorescence polarization; inhibition, % at 3.39 µM; 340,000 compounds, 0.28% hits; AID 492972;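 active means inhibition above the screen-wide average of all tested compounds plus 3 SD, cut at about 25% in these data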;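 further: 0% = enzyme with DMSO only and 100% = wells lacking PAFAH1B3 protein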
Target sequence (Q15102 whole entry, looked up): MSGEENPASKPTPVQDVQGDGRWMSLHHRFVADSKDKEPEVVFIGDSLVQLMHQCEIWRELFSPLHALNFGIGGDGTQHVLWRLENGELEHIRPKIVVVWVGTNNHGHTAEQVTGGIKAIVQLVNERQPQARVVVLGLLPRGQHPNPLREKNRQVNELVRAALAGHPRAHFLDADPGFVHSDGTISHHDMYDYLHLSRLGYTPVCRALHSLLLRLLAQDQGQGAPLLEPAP
* hit, by the source's call.

For Cc1cccc(-c2nnc(-c3cccc4ccccc34)o2)c1 the results were ARFGAP1 inhibitor 4, PAFAH2 inh -6, PAFAH1B2 inh -4, ASAP1 inh -5 and PAFAH1B3 inh 3.
For Cc1ccc(C2C(C#N)=C(N)Oc3cc(N)ccc32)cc1 (stereo unspecified) the results were ARFGAP1 inhibitor 4, pPAFAH FP inh 27*, PAFAH2 inh -1, PAFAH1B2 inh 5, ASAP1 inh 5 and PAFAH1B3 inh -2.
Screening Cc1ccc(C)c(N2CCN(C(=O)c3ccc4nc(-c5ccco5)c(-c5ccco5)nc4c3)CC2)c1 returned ARFGAP1 inhibitor -13, pPAFAH FP inh 31*, PAFAH2 inh 4, PAFAH1B2 inh -5, ASAP1 inh -10 and PAFAH1B3 inh 7.
`O=C(CSc1nnc(CNC(=O)c2c(F)cccc2F)o1)NCc1ccccc1Cl` gave ARFGAP1 inhibitor -5, pPAFAH FP inh -7, PAFAH2 inh 4, PAFAH1B2 inh -4, ASAP1 inh 2 and PAFAH1B3 inh -2.
Screening CCc1ccc([C@H]2C(C(=O)O)=C[C@@H](C(C)(C)C)N2S(=O)(=O)c2ccc(C)cc2)cc1 returned ARFGAP1 inhibitor -15, pPAFAH FP inh 6, PAFAH2 inh -2, PAFAH1B2 inh 18, ASAP1 inh -19 and PAFAH1B3 inh -5.
Screening CC(C)CNC(=O)C1C(=O)Nc2ccccc2C(=O)N1C1CCCCC1 (stereo unspecified) returned ARFGAP1 inhibitor -4 and ASAP1 inh 4.
Screening CCC(OC(=O)c1nsc(Cl)c1Cl)C(=O)NCc1ccco1 (stereo unspecified) returned ARFGAP1 inhibitor -5, pPAFAH FP inh 27*, PAFAH2 inh -7, PAFAH1B2 inh 0, ASAP1 inh -13 and PAFAH1B3 inh 4.
`COc1ccc(N2CCN(CCCNC(=O)Cn3c(=O)c4cccn4c4ccccc43)CC2)cc1` gave ARFGAP1 inhibitor -4, pPAFAH FP inh 3, PAFAH2 inh 2, PAFAH1B2 inh 4, ASAP1 inh -5 and PAFAH1B3 inh 2.
Screening O=S(=O)(NC12CC3CC(CC(C3)C1)C2)c1ccc(F)cc1 returned ARFGAP1 inhibitor -2, pPAFAH FP inh 3, PAFAH2 inh 0, PAFAH1B2 inh 28*, ASAP1 inh 3 and PAFAH1B3 inh 6.
Screening COc1ccccc1C(=O)Nc1nnc(SCC(=O)NC2CCCC2)s1 returned pPAFAH FP inh -1, PAFAH2 inh -1, PAFAH1B2 inh -1 and PAFAH1B3 inh -9.
N#C/C(=C/c1cn[nH]c1-c1ccc(Br)cc1)C(=O)O was read as ARFGAP1 inhibitor 1, pPAFAH FP inh 9, PAFAH2 inh 8, PAFAH1B2 inh 30*, ASAP1 inh 2 and PAFAH1B3 inh 18.
Screening CCCNC(=O)N[C@H]1CC[C@@H](CCn2cc(-c3cccc(F)c3)nn2)O[C@@H]1CO returned ARFGAP1 inhibitor -10 and ASAP1 inh 1.
For COc1ccc(CCNc2oc(COc3ccc(Br)cc3)nc2C#N)cc1OC the results were ARFGAP1 inhibitor 10, pPAFAH FP inh 1, PAFAH2 inh -1, PAFAH1B2 inh 28*, ASAP1 inh 11 and PAFAH1B3 inh 13.
`CCN1C(=O)/C(=C\c2ccc(-c3ccc([N+](=O)[O-])cc3OC)o2)SC1=Nc1cccc(C(=O)O)c1` gave ARFGAP1 inhibitor -11, PAFAH2 inh 9, PAFAH1B2 inh 24*, ASAP1 inh 3 and PAFAH1B3 inh 21.
`CCOCC(=O)OCC(=O)NC12CC3CC(CC(C3)C1)C2` gave ARFGAP1 inhibitor 5, pPAFAH FP inh -2, PAFAH2 inh 1, PAFAH1B2 inh -2, ASAP1 inh -7 and PAFAH1B3 inh 2.
Screening Cc1ccccc1C(=O)N1CCN(c2ccc(NC(=O)CSc3ccc(Cl)cc3)cc2)CC1 returned ARFGAP1 inhibitor -9, pPAFAH FP inh 18, PAFAH2 inh -1, PAFAH1B2 inh 31*, ASAP1 inh -9 and PAFAH1B3 inh 4.
Screening COc1ccc(Cl)cc1Nc1nc(-c2sc(NC(=O)C(C)(C)C)nc2C)cs1 returned ARFGAP1 inhibitor 4, pPAFAH FP inh 10, PAFAH2 inh 3, PAFAH1B2 inh 2, ASAP1 inh 1 and PAFAH1B3 inh 10.
Screening Cc1ccc(S(=O)(=O)/N=C2\C=C(Nc3cccc(C(=O)O)c3)C(=O)c3ccccc32)c(C)c1 returned ARFGAP1 inhibitor 2, pPAFAH FP inh 27*, PAFAH2 inh 58*, PAFAH1B2 inh 30*, ASAP1 inh 19 and PAFAH1B3 inh 63*.
N#CC(C(=O)CCN1C(=O)C2CC=CCC2C1=O)c1nc2ccccc2[nH]1 (stereo unspecified) was read as ARFGAP1 inhibitor 1, pPAFAH FP inh 5, PAFAH2 inh 4, PAFAH1B2 inh 1, ASAP1 inh 3 and PAFAH1B3 inh 11.
For CCCCN(C(=O)c1ccccc1Br)C(c1ccc(OC)cc1)c1nc2ccccc2[nH]1 (stereo unspecified) the results were ARFGAP1 inhibitor 4 and ASAP1 inh 12.
CC(C)NC(=O)C1CCN(c2ccc(S(=O)(=O)N3CCOCC3)cc2Cl)CC1 was read as ARFGAP1 inhibitor -1, pPAFAH FP inh -4, PAFAH2 inh -6, PAFAH1B2 inh 2, ASAP1 inh 4 and PAFAH1B3 inh 3.
For CCc1ccc(N2CC(C)Cn3c2nc2c3c(=O)[nH]c(=O)n2C)cc1 (stereo unspecified) the results were ARFGAP1 inhibitor 6, pPAFAH FP inh 34*, PAFAH2 inh 6, PAFAH1B2 inh 6, ASAP1 inh 4 and PAFAH1B3 inh 0.
`COC(=O)c1ccc2nc(-c3ccc(C#N)cc3)c(Cc3ccsc3)n2c1` gave ARFGAP1 inhibitor -8 and ASAP1 inh -7.
`N#CCCN(C(=O)CSc1nnc(-c2ccncc2)n1C1CC1)c1ccccc1` gave ARFGAP1 inhibitor -6, pPAFAH FP inh 2, PAFAH2 inh 2, PAFAH1B2 inh 0, ASAP1 inh 14 and PAFAH1B3 inh 0.
CCN(CC)C(=O)CSc1nc2ccccc2c(=O)n1-c1cccc(OC)c1 was read as ARFGAP1 inhibitor -8, pPAFAH FP inh -3, PAFAH2 inh 3, PAFAH1B2 inh -3, ASAP1 inh 9 and PAFAH1B3 inh 1.
For CC(=O)Nc1ccc(S(=O)(=O)NCCSCc2ccc(Cl)cc2Cl)cc1 the results were ARFGAP1 inhibitor 8, pPAFAH FP inh 16, PAFAH2 inh -8, PAFAH1B2 inh 39*, ASAP1 inh 20 and PAFAH1B3 inh 7.
`Cc1nnc(SCC(=O)Nc2cc(C(N)=O)cc(C(N)=O)c2)n1-c1ccccc1` gave ARFGAP1 inhibitor -7, pPAFAH FP inh 3, PAFAH2 inh 2, PAFAH1B2 inh 28*, ASAP1 inh 19 and PAFAH1B3 inh -2.
`CC(C)COC(=O)N1CCCCC1c1cc(C(=O)Nc2ccccc2)no1` (stereo unspecified) gave ARFGAP1 inhibitor 3 and ASAP1 inh 0.

Compound activity from PubChem BioAssay.
